Bioassay records (PubChem BioAssay)
Sampled rows, rich in hits. Any-hit rate of the full collection: about 3.7%.
NPY Y2 blocker: blocks the human neuropeptide Y Y2 receptor | P49146 | NPY-Y2 expressing cells, antagonist mode | inhibition, % at 2.7 µM | 140,000 tested, 0.99% active; in the data active = inhibition above about 17%;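 note: 0% = vehicle with agonist challenge and 100% = reference antagonist with challenge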
KCC2 mod: KCC2 (human) Cl- transport modulation; KCC2 cells, thallium flux FluoZin-2 fluorescence; Q9H2X9; B-score of Tl+ flux slope (higher = more flux/activation; lower = inhibition) at 10 µM; 190,000 tested, 2.2% active;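 active = thallium flux slope and its plate-corrected score both differing from the plate sample mean at a set confidence after two filtering rounds, in either direction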;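 note: slope of fluorescence scaled to starting intensity during 10 to 20 s after thallium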
NPY2 pot ag: potentiators or agonists of human neuropeptide Y receptor Y2 | cells expressing NPY-Y2, potentiator/agonist read-out | activation, % at 3.6 µM | 220,000 tested, 0.45% active | AID 1359; in the data active = activation above about 27%;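 note: cells stimulated with NPY near EC25 plus isoproterenol at EC100; 0% = vehicle plus submaximal agonist and 100% = vehicle plus saturating agonist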
Furin inh: blocks human furin protease activity; AID 463115; inhibition, % at 20 µM or 30 µM; 220,000 tested, 0.061% active; purified furin, fluorogenic substrate cleavage; in the data active = inhibition above about 25%
NPY-Y1 PAM-ag: potentiators or agonists of human neuropeptide Y receptor Y1; NPY-Y1 expressing cells, potentiator/agonist activation; activation, % at 3.6 µM; 220,000 tested, 0.37% active; P25929; in the data active = activation above about 33%, passing the limit was not always enough;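 note: cells stimulated with NPY at EC10 then isoproterenol at EC100; 0% = low agonist plus stimulus and 100% = saturating agonist plus stimulus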
Target sequence (P25929 whole entry, looked up): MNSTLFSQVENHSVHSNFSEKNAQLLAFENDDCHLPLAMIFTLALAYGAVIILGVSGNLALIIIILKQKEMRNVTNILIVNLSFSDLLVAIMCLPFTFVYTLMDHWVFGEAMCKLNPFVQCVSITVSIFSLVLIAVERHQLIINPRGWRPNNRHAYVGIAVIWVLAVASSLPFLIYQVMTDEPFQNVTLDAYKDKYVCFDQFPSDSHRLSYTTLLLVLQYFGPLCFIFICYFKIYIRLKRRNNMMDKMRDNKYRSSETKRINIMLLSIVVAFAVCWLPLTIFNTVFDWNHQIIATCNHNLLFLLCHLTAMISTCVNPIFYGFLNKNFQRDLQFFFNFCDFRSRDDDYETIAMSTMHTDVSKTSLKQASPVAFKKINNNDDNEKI
NPY-Y1 antag: NPY-Y1 (human) receptor antagonism; P25929; HEK293-CNG Y1 cells, membrane potential fluorescence; NPY at EC95, then isoproterenol; inhibition, % at 3.6 µM; 200,000 tested, 1% active; AID 1040;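 active = inhibition above the campaign mean inhibition of all tested compounds plus 3 SD, cut at about 20% in these data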;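 note: 0% = DMSO wells given NPY plus isoproterenol and 100% = isoproterenol alone without NPY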
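Material: HEK293 cells with Y1 receptor plus CNG channel; times: compound incubation 1 h at room temperature, readout 45 min post-stimulation; signal: fluorescence, membrane potential probe; read-out basis: fluorescence ratio normalized to % inhibition between controls; benchmarks: full-block control isoproterenol-only wells, zero-block control NPY plus isoproterenol wells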
NPY1 antag ctr: antagonizes human NPY-Y1, counter-screen to NPY-Y2 antagonists; inhibition, % at 3.6 µM; 710 tested, 19% active; cell-based NPY-Y1 antagonism counterscreen; AID 1256; shares compounds with NPY Y2 blocker; in the data active = inhibition above about 20%;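 note: cells challenged with NPY then isoproterenol with cAMP sensed through a CNG channel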
NPY2 antag conf: human NPY-Y2 antagonism, confirmation | shares compounds with NPY Y2 blocker | HEK293 NPY-Y2 CNG channel, membrane potential fluorescence | inhibition, % at 2.8 µM | 710 tested, 32% active;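 active = mean inhibition of triplicate wells above the hit cutoff set in the primary screen, cut at about 17% in these data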;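 note: 0% = DMSO with NPY challenge and 100% = BIIE0246 high control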
* hit, by the source's call; . = no result given.

SMILES	NPY Y2 blocker	KCC2 mod	NPY2 pot ag	Furin inh	NPY-Y1 PAM-ag	NPY-Y1 antag	NPY1 antag ctr	NPY2 antag conf
O=C(Nc1nnc(-c2cccs2)o1)c1ccco1	1.2	-0.0363	-17.8	-10.7	12.6	2.1	.	.
C/C(CC1CC(COCC(C)C)OC1=O)=N\NC(N)=S (configuration not stated)	27.0*	0.493	-9.9	-29.2	-13.6	2.6	1.5	1.1
COc1ccccc1Nc1nc2nonc2nc1N1CCCCC1C (configuration not stated)	18.6*	-2.14	0.9	-8.9	-10.0	6.1	17.2	9.1
Cc1nc2sc(C(=O)Nc3ccccc3Cc3ccccc3)c(C)c2c(=O)[nH]1	.	-1.1	6.8	-8.6	-27.9	.	.	.
Cc1ccc(-c2cc(=O)c3cc(Cl)ccc3[nH]2)cc1	.	-0.0714	-3.4	-35.0	9.9	-3.8	.	.
Clc1ccc(OCCOCCOc2cccc3cccnc23)c(Br)c1	18.2*	0.564	-16.5	-25.6	-66.0	1.4	23.9*	53.4*
CC(=O)Nc1sc(NC(=O)c2ccc(C)cc2)nc1-c1cccs1	0.9	-0.178	-7.5	-16.3	-5.0	3.2	.	.
COc1cc([N+](=O)[O-])ccc1NC(=O)CCCOc1ccccc1	22.0*	0.189	-28.3	-14.6	-33.5	6.8	7.2	9.6
CCC(c1nnnn1Cc1ccc2c(c1)OCO2)N1CCN(c2ccc(F)cc2)CC1 (configuration not stated)	19.1*	-2.03	8.5	-21.5	0.8	15.4	8.3	8.1
C/C(=N\NC(=O)CCCOc1ccc(Cl)cc1C)c1ccc(C)o1	7.9	0.387	-1.9	-21.0	-11.4	13.9	.	.
Cc1ccc(C(=O)NC(=S)NCC(=O)c2ccccc2)cc1	7.6	.	-21.8	-11.9	-14.8	12.7	.	.
COc1ccc(CC(=O)OCc2nnc(-c3ccccc3)o2)cc1	.	0.0086	-37.6	-7.7	-24.2	5.2	.	.
O=C(Cc1ccccc1)NNC(=O)c1ccccc1C(=O)O	.	-0.661	-28.8	-13.6	11.4	.	.	.
Cc1ccc(CSCCNC(=O)c2ccc(N(C)S(=O)(=O)c3ccccc3)cc2)cc1	17.9*	.	-25.8	5.2	-35.6	4.9	10.3	14.7
Cn1cccc1/C=C(/C#N)c1ccc(F)cc1	.	-0.797	0.3	-3.5	3.0	-5.6	.	.
COc1ccc(/C=C/C(O)=C2/C(=O)N(C)C3(C)CC2c2ccccc2O3)cc1 (configuration not stated)	21.2*	.	1.8	-4.9	-30.0	10.9	15.7	11.3
COC(=O)c1ccc(OC)c(CSc2nnc(COc3cccc(C)c3)o2)c1	23.1*	-0.0218	-9.1	-13.8	-24.9	4.0	16.8	11.7
O=C(O)CCNS(=O)(=O)c1ccc2c(c1)Cc1ccccc1-2	27.4*	.	-29.9	-17.0	-18.6	4.5	8.0	10.4
C/C(CCC(=O)OC[C@H]1O[C@H](C#Cc2ccccc2)C=C[C@@H]1Oc1ccc(C)cc1)=N\O[C@@H](C)CN1CCCCc2nc(C)c(C)cc21	21.6*	0.669	-17.3	-10.2	-15.1	4.3	9.0	8.6
O=C(C1CC1)N1N=C(C2CCCCC2)CC1(O)C(F)(F)F (configuration not stated)	.	-0.0517	-3.0	-17.6	11.2	0.7	.	.
COc1ccc(OCC(O)CNC(=O)c2c(-c3ccccc3)noc2C)cc1 (configuration not stated)	.	-0.00702	-1.8	-7.7	12.8	.	.	.
CC(=O)c1cccc(NC(=O)CSc2ccc(-c3ccc4c(c3)OCO4)nn2)c1	3.8	0.375	0.6	-8.1	-2.7	2.5	.	.
O=C(Nc1cccc(N=Cc2cc(Br)cc(Br)c2O)c1)c1ccco1	17.4*	-3.05	-7.6	-14.1	-14.2	-1.2	17.1	24.6*
Cc1ccc(SCc2nc3ccccc3n2CC(=O)Nc2c(C)cccc2C)cc1	19.0*	-0.356	-8.3	-12.7	4.6	12.2	3.6	4.8
CC(CC(=O)Nc1ncc([N+](=O)[O-])s1)c1ccccc1 (configuration not stated)	.	.	12.9	-7.7	17.1	-2.8	.	.
SMILES	NPY Y2 blocker	KCC2 mod	NPY2 pot ag	Furin inh	NPY-Y1 PAM-ag	NPY-Y1 antag	NPY1 antag ctr	NPY2 antag conf
CCN(CC)C(=O)CSc1nc(-c2cccs2)cc(-c2cccs2)c1C#N	18.2*	1.54	5.1	-4.9	-35.5	5.0	16.4	12.5
CCC(C)(C(=O)NC1CCCC1)N(Cc1ccco1)C(=O)c1ccccn1 (configuration not stated)	22.8*	.	-13.1	-18.7	-14.3	17.8	13.9	8.1
CCCCNC(=O)c1ccc2c(=O)n(CCCOCC)c(=S)[nH]c2c1	-1.9	0.236	-10.9	-15.8	-0.3	-1.4	.	.
Cc1ccc(SCC(=O)NC(=O)Nc2ccc3c(c2)OCCO3)cc1C	19.2*	0.256	1.4	-12.6	-28.2	1.3	8.5	13.7
COc1ccc(C2(CNC(=O)c3cccc([N+](=O)[O-])c3)CCOCC2)cc1	17.5*	-0.723	-3.0	-19.5	-26.1	-3.7	-1.1	2.6
Cc1ccc(N/N=C(\C#N)C(=O)c2ccsc2)cc1	.	-1.88	-1.0	-6.0	8.0	.	.	.
CCOC(=O)Cn1nc(-c2ccccc2)c2cnc3ccc(CC)cc3c21	26.2*	-0.25	5.6	-5.6	2.3	3.6	20.1	12.8
CCOC(=O)N1CCN(C(=O)c2ccc(SC)cc2OC)CC1	.	2.65	-4.4	-14.4	9.9	6.4	.	.
COc1ccc(Cl)cc1-c1n[nH]c(=S)n1C1CCCCC1	10.6	0.0257	1.2	-11.2	-19.6	9.8	.	.
COC(=O)c1ccc(CSc2nc3sc4c(c3c(=O)n2C)CCCC4)o1	18.5*	2.43	7.5	-12.5	3.9	1.1	17.1	18.9*
CC(=O)N(C(C)=O)C1=C(C#N)C2(CCCCC2)Cc2ccccc21	2.4	-0.793	-7.2	-22.8	26.0	-0.1	.	.
CN(C)S(=O)(=O)Oc1cccc(C(=O)Nc2ccccc2Cl)c1	1.8	-0.17	5.9	-11.3	-6.9	-2.3	.	.
CCOC(=O)c1nn(-c2ccc(F)cc2)c2nc(-c3ccccc3)c(C#N)c(=O)n12	18.6*	-1.8	-8.4	-17.3	-11.0	7.3	10.7	7.8
COc1ccc(-c2nnc(SCc3nnc(-c4ccc(Cl)cc4)o3)n2-c2ccccc2)cc1	22.8*	.	-5.1	-17.6	-2.1	6.0	17.8	13.6
CNC(=O)CS(=O)CC(=O)Nc1cc(OCCOC)c(Cl)cc1Cl (configuration not stated)	.	1.59	-22.6	-9.2	8.5	5.5	.	.
CN(c1ccccc1)S(=O)(=O)c1ccc(NC(=O)c2ccc(-c3ccccc3)cc2)cc1	0.0	-0.266	9.1	-10.3	24.4	4.8	.	.
